In the library only some 3.1% were active in any assay of this set; here they are far more common.
SENP7 block: SENP7 protease inhibition; Q9BQF6; 1.5% of 330,000 active; inhibition, % at 5 µM; recombinant SENP7, Z-RLRGG-aminoluciferin luminescence, 40 min;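 active = inhibition above about 50% at the single test dose, limit read from the data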
SENP6 block: SENP6 protease inhibition. 1.8% of 330,000 active. inhibition, % at 10 µM. Recombinant SENP6 catalytic domain, aminoluciferin luminescence. AID 2599. Q9GZR1;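 active = inhibition above about 50% at the single tested dose, limit read from the data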
Target sequence (Q9GZR1 628-1112 limits assumed): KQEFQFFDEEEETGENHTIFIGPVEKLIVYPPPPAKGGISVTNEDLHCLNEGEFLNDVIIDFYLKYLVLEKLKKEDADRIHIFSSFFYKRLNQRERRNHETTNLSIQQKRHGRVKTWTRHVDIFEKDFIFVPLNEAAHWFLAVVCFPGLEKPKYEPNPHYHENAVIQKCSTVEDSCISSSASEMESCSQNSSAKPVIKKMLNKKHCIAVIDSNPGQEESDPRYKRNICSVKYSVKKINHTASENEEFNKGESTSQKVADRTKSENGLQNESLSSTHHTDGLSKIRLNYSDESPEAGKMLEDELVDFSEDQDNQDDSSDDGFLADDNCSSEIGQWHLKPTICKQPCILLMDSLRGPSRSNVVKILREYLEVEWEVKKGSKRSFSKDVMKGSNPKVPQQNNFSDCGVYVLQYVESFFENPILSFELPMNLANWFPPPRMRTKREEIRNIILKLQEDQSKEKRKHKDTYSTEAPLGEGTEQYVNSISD
SENP8 block-1: blocks the human protease SENP8. purified SENP8, Z-RLRGG-aminoluciferin cleavage, luminescence. inhibition, % at 10 µM. 1.2% of 330,000 active. AID 2540; in the data active = inhibition above about 50%
Target sequence (Q96LD8 whole entry, looked up): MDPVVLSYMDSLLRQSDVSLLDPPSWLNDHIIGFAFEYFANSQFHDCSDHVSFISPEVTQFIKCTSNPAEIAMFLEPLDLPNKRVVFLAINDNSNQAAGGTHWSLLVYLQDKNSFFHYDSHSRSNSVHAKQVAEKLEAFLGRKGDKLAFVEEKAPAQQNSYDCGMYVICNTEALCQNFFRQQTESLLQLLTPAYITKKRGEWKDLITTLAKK
UBC13 polyUb: blocks human UBC13 polyubiquitin chain formation. P61088. TR-FRET. inhibition, % at 20 µM. 0.47% of 330,000 active; in the data active = inhibition above about 45%, passing the limit was not always enough
Apaf1 inhib: inhibitors of human Apaf-1 apoptosome. O14727. reconstituted apoptosome caspase-3 activity, DEVD-Rh110 fluorescence. inhibition, % at 20 µM. 0.71% of 330,000 active. AID 489030; active = inhibition of at least 40% at 20 µM
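System: reconstituted apoptosome with Apaf-1, cytochrome c, caspase-9, procaspase-3, dATP; Signal: Rh110 fluorescence intensity; Schedule: 30 min compound preincubation, 50 min activation, room temperature; Reagent: cytochrome c trigger plus (Z-DEVD)2-Rh110 caspase-3 substrate.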
SENP8 block-2: SENP8 (human) protease inhibition | Q96LD8 | recombinant SENP8, Nedd8 substrate fluorescence | inhibition, % at 20 µM | 0.64% of 360,000 active | AID 602440; in the data active = inhibition mostly above about 40%, no sharp cut-off; inactive = mostly below about 27%
Of the large screens only hits and unclear results are named; the others gave an inactive call; ! = not active in a repeat.

COc1ccc(-c2cccc(N3CCN(c4ccccn4)CC3)n2)cc1OC	none (no result: SENP7 block, SENP6 block, SENP8 block-1, UBC13 polyUb, Apaf1 inhib)
COc1ccc(-c2nc3c4ccccc4ccn3c2CC2CCCCC2)cc1OC	none (no result: SENP7 block, SENP6 block, SENP8 block-1, UBC13 polyUb, Apaf1 inhib)
C#CCOCCOCCOCCNc1nc(N2CCN(C(=O)[C@H]([C@@H](C)CC)n3cc([C@@H](N)CC(C)C)nn3)CC2)nc(N2CCN(C(=O)[C@H](Cc3cc4ccccc4[nH]3)n3cc([C@@H](N)CC(C)C)nn3)CC2)n1	Apaf1 inhib 58 (no result: SENP8 block-2)
COc1n[nH]c(C(=O)Nc2nc3ccccc3s2)c1[N+](=O)[O-]	SENP7 block 92, SENP6 block 96, SENP8 block-1 91
N#C/C(=C\c1ccc(O)c(O)c1)C(=O)Nc1ccccc1	SENP6 block 79, SENP8 block-1 71
CC(=O)OCC1O[C@@H](O[C@@H]2C[C@H]3C(C)(C)[C@H](OC(C)=O)CC[C@]3(C)[C@H]3CC[C@]45C[C@]4(CC[C@H]5[C@@H](C)C[C@@H](O)[C@H](O)C(C)(C)O)[C@@]32C)[C@H](O)[C@@H](O)[C@@H]1O (stereo partly drawn)	UBC13 polyUb 92.9 (no result: SENP8 block-2)
Cc1cc(/C=N/Nc2ccc([N+](=O)[O-])cn2)c(C)n1-c1ccc(C(=O)O)cc1	SENP8 block-2 50
O=[N+]([O-])c1ccc(O)c(/C=N/Nc2ccccn2)c1	none (no result: SENP7 block, SENP6 block, SENP8 block-1, UBC13 polyUb, Apaf1 inhib)
O=C(Nc1cc(C(F)(F)F)cc(C(F)(F)F)c1)O[C@@H]1c2ccccc2[C@@H]2Cc3csc[n+]3[C@H]12	none (no result: SENP7 block, SENP6 block, SENP8 block-1, UBC13 polyUb, Apaf1 inhib)
O=C1c2c(O)ccc(O)c2C(=O)c2c(NCCNCCO)ccc(NCCNCCO)c21	Apaf1 inhib 78, SENP8 block-2 51
COc1ccc(NC(=O)C2c3ccccc3OCC(=O)N2Cc2ccco2)cc1 (stereo not drawn)	none (no result: SENP7 block, SENP6 block, SENP8 block-1, UBC13 polyUb, Apaf1 inhib)
Cc1cc(C2=NNC(=NC3CC3)SC2)c(C)n1-c1ccccc1	none (no result: SENP7 block, SENP6 block, SENP8 block-1, UBC13 polyUb, Apaf1 inhib)
COc1ccccc1C(=O)Nc1nc2ccccc2s1	SENP7 block 100, SENP6 block 100, SENP8 block-1 97
Cc1ccccc1NC1=NC(=S)N(CC(N)=O)C12CCOC(C)(C)C2 (stereo not drawn)	none
CCOC(=O)NNC(=O)CCn1c2c(c3ccccc31)CCCC2	none
O=C(Cc1ccc(Br)cc1)Nc1ncc([N+](=O)[O-])s1	SENP7 block 53, SENP6 block 94, SENP8 block-1 92
CC1=C(C(=O)N2CCCCCC2)CC(CC(=O)NCCc2ccccn2)C(=O)N1CCCN1CCCC1=O (stereo not drawn)	none (no result: SENP7 block, SENP6 block, SENP8 block-1, UBC13 polyUb, Apaf1 inhib)
O=C1NC2=C(CCc3ccccc32)C(c2ccc(Br)cc2)N1 (stereo not drawn)	Apaf1 inhib 69
O=C1Nc2ccccc2N2CCCC12 (stereo not drawn)	SENP6 block 68, Apaf1 inhib 78 (no result: SENP8 block-2)
O=C(NCCO)Nc1ccc2nc(-c3ccco3)c(-c3ccco3)nc2c1	Apaf1 inhib 71 (no result: SENP8 block-2)
CC(C)C[C@H]1CN(CCCC[C@H]2CNC(=O)C(=O)N2CCc2ccccc2)C(=O)C(=O)N1CCc1ccccc1	none (no result: SENP7 block, SENP6 block, SENP8 block-1, UBC13 polyUb, Apaf1 inhib)
O=C(CCN1C(=O)/C(=C\C=C\c2ccccc2)SC1=S)Nc1cccc(C(=O)O)c1	SENP6 block 53, SENP8 block-1 55
COc1cccc(C(O)c2nc(-c3ccccc3)cs2)c1 (stereo not drawn)	none (no result: SENP7 block, SENP6 block, SENP8 block-1, UBC13 polyUb, Apaf1 inhib)
O=C1c2cccc3cccc(c23)C(=O)N1CC1CCN(S(=O)(=O)c2ccccc2)CC1	none (no result: SENP7 block, SENP6 block, SENP8 block-1, UBC13 polyUb, Apaf1 inhib)
COc1ccc(C(=O)Nc2ccc([N+](=O)[O-])cn2)cc1OC	none
O=C(Nc1ccccc1)c1ccc2nc(-c3ccco3)c(-c3ccco3)nc2c1	Apaf1 inhib 60
CC1=NN(c2nc(-c3ccc(C)cc3)cs2)C(=O)C1N=Nc1cccc(O)c1 (stereo not drawn)	SENP8 block-2 36
Oc1ccc(/C=N/Nc2ccc(Cl)nn2)c(O)c1O	SENP8 block-2 49
COc1ccc(/C=N\NC(=O)C2CCCC2)cc1Br	none
CC1=NN(c2ccccc2)C(=O)/C1=C\c1cc(C)n(-c2ccccc2)c1C	SENP8 block-2 46
NC(=S)N=Nc1c(O)[nH]c2ccc(F)cc12	UBC13 polyUb 50
O=c1c(O)c(-c2cc(O)c(O)c(O)c2)oc2cc(O)cc(O)c12	SENP8 block-2 39
O=C(CCN1C(=O)/C(=C\C=C\c2ccccc2)SC1=S)Nc1ccccc1C(=O)O	none
O=C(c1cccs1)N1C[C@@H](n2cc(-c3ccc(F)cc3)nn2)[C@H](O)C[C@@H]1c1ccccc1	none (no result: SENP7 block, SENP6 block, SENP8 block-1, UBC13 polyUb, Apaf1 inhib)
C/C=C/C(=O)Nc1cccc(C2=NOC3(C2)C[C@H](C(N)=O)N(C(=O)c2ccccc2C(=O)c2ccccc2)C3)c1 (stereo partly drawn)	UBC13 polyUb 52 (no result: SENP8 block-2)
CCCN1C(=O)/C(=C/C=C2\N(CC)c3ccccc3C2(C)C)SC1=S	SENP8 block-2 44
CCNC(=O)C1(C)CCN(C(=O)c2ccccc2OC(F)(F)F)C1 (stereo not drawn)	none (no result: SENP7 block, SENP6 block, SENP8 block-1, UBC13 polyUb, Apaf1 inhib)
CCCOC(=O)CCCN1C(=O)/C(=C2\SC(=S)N(CCCC(=O)OCCC)C2=O)SC1=S	SENP8 block-2 38
COc1ccc(-n2nc3c(N4CCC(C(=O)NCCc5ccccc5C)CC4)nnc(C)c3c2C)cc1	none
NS(=O)(=O)c1ccc(N=Nc2c[nH]c(=O)c(O)c2)cc1	Apaf1 inhib 73.5
O=c1c(N=Nc2ccc(O)cc2)c(-c2ccccc2)[nH]n1-c1ccc([N+](=O)[O-])cc1	SENP8 block-2 56
C#CCOCCOCCOCCNc1nc(N2CCN(C(=O)CCCCCCCCCCNC(=O)[C@H](CO)n3cc(CCCSC)nn3)CC2)nc(N2CCN(C(=O)CCCCCCCCCCNC(=O)[C@H](CCCCN)n3cc(C[C@@H](C)CC)nn3)CC2)n1	UBC13 polyUb 118.1, Apaf1 inhib 68.2 (no result: SENP8 block-2)
CC(C)(C)c1cc(NC(=O)c2cccs2)no1	SENP7 block 94.8, SENP6 block 89.0, SENP8 block-1 88.1

Screens from PubChem.
